Results reported in ChEMBL document CHEMBL2086362, “Synthesis and characterization of novel 2-amino-3-benzoylthiophene derivatives as biased allosteric agonists and modulators of the adenosine A(1) receptor” (J Med Chem, 2012).
Calls of active or inactive are those of the source. The rule behind the calls is not given here.

How the values were obtained:
Type in all cases: functional, cell-based
[1] = biological target: T1, Adenosine receptor A1 (Homo sapiens) (UniProt P30542); assay: Agonist activity at human A1 receptor expressed in CHO cells assessed as enhancement of R-PIA mediated ERK1/2 phosphorylation at 3 uM after 5 mins by Alpha-Screen assay
T1 sequence (whole entry): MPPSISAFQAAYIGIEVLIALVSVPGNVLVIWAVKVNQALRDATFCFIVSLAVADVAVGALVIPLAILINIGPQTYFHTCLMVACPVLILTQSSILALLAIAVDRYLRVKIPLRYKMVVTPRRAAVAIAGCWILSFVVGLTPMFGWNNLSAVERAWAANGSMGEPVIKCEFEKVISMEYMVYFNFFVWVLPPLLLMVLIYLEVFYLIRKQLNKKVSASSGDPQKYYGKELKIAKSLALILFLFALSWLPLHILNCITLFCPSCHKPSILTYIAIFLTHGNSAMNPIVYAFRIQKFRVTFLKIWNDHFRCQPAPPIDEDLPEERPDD
In short: (§1)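 Flp-In CHO cells stably expressing human A1R, 30000/well, serum-starved overnight, then 1 U/mL ADA for 30 min. Test compound (3 or 10 μM) added 5 min before an EC50 concentration of R-PIA (determined same day), then a further 5 min at 37 °C. pERK1/2 read by SureFire AlphaScreen. Mean of two to three experiments in triplicate.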

[2] = biological target: T1, Adenosine receptor A1 (Homo sapiens); assay: Agonist activity at human A1 receptor expressed in CHO cells assessed as enhancement of R-PIA mediated ERK1/2 phosphorylation at 10 uM after 5 mins by Alpha-Screen assay; in short: as §1
[3] = biological target: T1, Adenosine receptor A1 (Homo sapiens); assay: Agonist activity at human A1 receptor expressed in CHO cells assessed as stimulation of ERK1/2 phosphorylation at 3 to 10 uM after 5 mins by Alpha-Screen assay
In short: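 Flp-In CHO cells stably expressing human A1R, serum-starved overnight and pretreated with 1 U/mL ADA for 30 min. Compound (3 and 10 μM) applied alone, 5 min at 37 °C. Intrinsic agonism measured as ERK1/2 phosphorylation by SureFire AlphaScreen, with 3% FBS as positive control. Two to three experiments in triplicate.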

[4] = biological target: T1, Adenosine receptor A1 (Homo sapiens); assay: Positive allosteric modulation at human A1 receptor expressed in CHO cells assessed as enhancement of R-PIA-mediated inhibition of forskolin-stimulated cAMP accumulation after 30 mins by Alpha-Screen assay
In short: (§2)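 Serum-starved CHO-FlpIn hA1R cells were preincubated 30 min in phenol red-free DMEM with 0.1% BSA, 1 U/mL ADA and 500 μM IBMX. They were then treated with 10 μM forskolin plus R-PIA and/or modulator for 30 min at 37 °C, and cAMP was read by AlphaScreen. Data were normalized to 10 μM forskolin and fitted to an operational model of allosterism. Three experiments in duplicate.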

[5] = biological target: T1, Adenosine receptor A1 (Homo sapiens); assay: Positive allosteric modulation at human A1 receptor expressed in CHO cells assessed as inhibition of forskolin-stimulated cAMP accumulation after 30 mins by Alpha-Screen assay; in short: as §2

Activity [1] [%] | Activity [2] [%] | Activity [3] | Activity [4] | Activity [5] | SMILES
83 | 95 | – | – | – | Cc1sc(N)c(C(=O)c2ccccc2)c1-c1cc(C(F)(F)F)cc(C(F)(F)F)c1
94 | 94 | Active | Active | – | Cc1sc(N)c(C(=O)c2ccc(Cl)cc2)c1-c1cccc(C(F)(F)F)c1
84 | 84 | – | – | – | Cc1sc(N)c(C(=O)c2cccc(C(F)(F)F)c2)c1-c1cc(C(F)(F)F)cc(C(F)(F)F)c1
88 | 88 | – | – | – | Nc1scc(-c2cccc(C(F)(F)F)c2)c1C(=O)c1ccc(Cl)c(Cl)c1
92 | 80 | – | – | – | Cc1ccc(C(=O)c2c(N)sc(C)c2-c2cc(C(F)(F)F)cc(C(F)(F)F)c2)cc1
86 | 90 | – | – | – | Cc1ccc(C(=O)c2c(N)sc(C)c2-c2cccc(C(F)(F)F)c2)cc1
86 | 87 | – | – | – | Cc1ccc(C(=O)c2c(-c3cc(C(F)(F)F)cc(C(F)(F)F)c3)csc2N)cc1

The remaining lines, values behind:

SMILES | Activity [1] [%] | Activity [2] [%] | Activity [3] | Activity [4] | Activity [5]
Cc1ccc(C(=O)c2c(-c3cccc(C(F)(F)F)c3)csc2N)cc1 | 85 | 83 | – | – | –
Nc1scc(-c2cc(C(F)(F)F)cc(C(F)(F)F)c2)c1C(=O)c1ccc(Cl)c(Cl)c1 | 90 | 90 | – | – | –
Nc1scc(-c2cccc(C(F)(F)F)c2)c1C(=O)c1cccc(C(F)(F)F)c1 | 93 | 94 | – | – | –
Cc1sc(N)c(C(=O)c2ccc(Cl)c(Cl)c2)c1-c1cccc(C(F)(F)F)c1 | 73 | 75 | – | – | –
Cc1sc(N)c(C(=O)c2ccccc2)c1-c1cccc(C(F)(F)F)c1 | 77 | 73 | Active | Active | Active
Cc1sc(N)c(C(=O)c2cccc(C(F)(F)F)c2)c1-c1cccc(C(F)(F)F)c1 | 90 | 86 | – | – | –
Cc1sc(N)c(C(=O)c2ccc(Cl)c(Cl)c2)c1-c1cc(C(F)(F)F)cc(C(F)(F)F)c1 | 78 | 84 | – | – | –
Cc1sc(N)c(C(=O)c2ccc(Cl)cc2)c1-c1cc(C(F)(F)F)cc(C(F)(F)F)c1 | 84 | 88 | – | – | –
Nc1scc(-c2cc(C(F)(F)F)cc(C(F)(F)F)c2)c1C(=O)c1cccc(C(F)(F)F)c1 | 90 | 84 | – | – | –
